From PubChem
Shown are actives, neighbours in structure and some others; about 2.6% of the full set was active somewhere.
PG9 Ab binder: binds the HIV-1 gp120 antibody PG9; TR-FRET gp120-PG9 antibody binding; inhibition, % at 6.7 µM; actives 0.43% (n = 360,000); in the data active = inhibition above about 8.5%
NR1D1 modulator: Rev-erb alpha (human) modulation; P20393; Rev-erbα–FITC-DNA binding, fluorescence polarization, 90 min; activity, % at 10 µM; actives 0.79% (n = 370,000); AID 1259318;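 active = activity above about 14%, limit read from the data; passing the limit was not always enough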;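 note: 0% = DMSO wells with 35 nM protein and 100% = DMSO wells with 750 nM protein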
Target sequence (P20393 whole entry, looked up): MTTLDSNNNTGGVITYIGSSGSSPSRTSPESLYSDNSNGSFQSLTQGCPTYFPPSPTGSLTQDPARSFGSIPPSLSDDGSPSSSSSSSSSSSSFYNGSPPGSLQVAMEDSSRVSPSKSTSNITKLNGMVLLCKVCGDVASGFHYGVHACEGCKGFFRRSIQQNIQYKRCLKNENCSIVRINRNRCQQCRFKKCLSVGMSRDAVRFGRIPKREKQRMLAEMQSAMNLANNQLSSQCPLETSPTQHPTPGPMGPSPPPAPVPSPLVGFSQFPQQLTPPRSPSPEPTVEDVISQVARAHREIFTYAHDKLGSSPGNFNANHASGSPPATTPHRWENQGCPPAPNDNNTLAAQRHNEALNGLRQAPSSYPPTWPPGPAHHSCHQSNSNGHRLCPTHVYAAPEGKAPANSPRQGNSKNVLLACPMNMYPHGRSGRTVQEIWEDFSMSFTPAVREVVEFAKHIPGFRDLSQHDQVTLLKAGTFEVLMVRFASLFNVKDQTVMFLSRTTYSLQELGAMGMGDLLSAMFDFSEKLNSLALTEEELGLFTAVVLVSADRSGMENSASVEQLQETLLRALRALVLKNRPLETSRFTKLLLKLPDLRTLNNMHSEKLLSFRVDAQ
rCAG binder: molecules binding r(CAG) RNA repeats. inhibition, % at 3 µM. actives 1.3% (n = 370,000). AID 651821. r(CAG) RNA repeat, TO-PRO-1 dye displacement fluorescence;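 active = inhibition above the plate cutoff, the mean of all test compounds on that plate plus 3 SD, cut at about 35% in these data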;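 note: 0% = DMSO alone and 100% = 100 µM mitoxantrone as full dye displacement; higher means more dye released from RNA so lower well fluorescence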
NR2E3 ag-1: agonists of human nuclear receptor NR2E3 | AID 2300 | inhibition of corepressor binding, % at 4.78 µM | Q9Y5X4 | actives 0.12% (n = 320,000) | GST-NR2E3/biotin-RetCOR TR-FRET, 1536-well;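 active = percent inhibition above the cutoff of mean plus 3 SD of all tested compounds, set per screening campaign, cut at about 20% in these data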;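 note: 0% = DMSO wells and 100% = biotin wells as full block of FRET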
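system = GST-tagged NR2E3 plus biotinylated RetCOR corepressor | input = 1.35 nM GST-NR2E3 | also added = 7 nM biotin-RetCOR | schedule = 5 h incubation at 4 °C | measured by = TR-FRET with europium anti-GST and streptavidin-D2, 340 nm excitation | read-out = percent loss of FRET ratio relative to control wells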
NR2E3 ag-2: activates human NR2E3 receptor; Q9Y5X4; CHO-S Gal4-NCOR/VP16-NR2E3 two-hybrid, luciferase; inhibition of corepressor binding, % at 3.98 µM; actives 0.35% (n = 360,000);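 active = inhibition above the mean of all tested compounds plus 3 SD, cut at about 70% in these data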;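 note: 0% = DMSO with NR2E3 transfected cells and 100% = cells lacking NR2E3 construct; higher means lower luciferase signal from less NR2E3 corepressor binding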
The depositor's hits bear a star; / = no result shown; ! = not confirmed by another sample.

SMILES | PG9 Ab binder | NR1D1 modulator | rCAG binder | NR2E3 ag-1 | NR2E3 ag-2
COc1ccc(C(=O)C(C)OC(=O)c2cccc(S(=O)(=O)Nc3cc(Cl)c(OC)cc3OC)c2)cc1 (stereo not given) | / | / | / | -6 | 80*
Cc1cccc(C)c1NC(=O)C(CCc1ccccc1)N1CCN(CCN(C)C)CC1 (stereo not given) | -1 | -1 | 3 | / | /
N#CC1=C(N)N(c2ccc(F)cc2)C2=C(C1c1ccc(O)cc1)S(=O)(=O)CC2 (stereo not given) | -5 | -5 | 35* | / | -16
CC(C)c1ccc(C(CC(=O)c2ccc(Cl)cc2)C(=O)O)cc1 (stereo not given) | 0 | -1 | 45* | 6 | 21
O=C(Nc1ccccc1C(=O)O)c1cc(S(=O)(=O)N2CCCCCC2)ccc1Cl | -3 | 2 | 58* | 5 | -74
O=C(Nc1cccc(-c2csc(Nc3ccc(Cl)cc3)n2)c1)c1cccc(C(F)(F)F)c1 | -2 | -1 | 40* | -4 | -49
Cc1ccc2cc(C#N)c(SCC(=O)N3CCCc4ccccc43)nc2c1C | 0 | -8 | -3 | 2 | -11
CC1(C(=O)Nc2cnc3ccccc3c2)CCN1C(=O)C/C=C/c1ccccc1 (stereo not given) | 1 | 0 | 5 | / | 24
O=C(CCCCCn1c(=S)[nH]c2cc3c(cc2c1=O)OCO3)N1CCN(C(=O)c2ccco2)CC1 | 12* | -1 | -4 | -93 | -16
O=C(NCCS(=O)(=O)N1CCN(c2ccccc2F)CC1)c1ccc2c(c1)OCO2 | -1 | 1 | -3 | 3 | -19
Cc1c(C(=O)O)nn(-c2cccc(C(F)(F)F)c2)c(=O)c1C#N | 0 | 2 | 2 | 0 | -20
COC(=O)c1nn(-c2cccc(C(F)(F)F)c2)c(=O)cc1Sc1ccccn1 | 8.7* | -1 | -2 | 1 | -3
NNC(=O)C1C(O)CCC2CN3CCc4c([nH]c5ccccc45)C3CC21 (stereo not given) | -1 | -4 | 2 | / | -10
COc1ccc2oc(=O)c(-c3nnc(N)s3)cc2c1 | -3 | 0 | 7 | 3 | -33
COc1ccc(N2CCN(C(=O)C3CCN(S(=O)(=O)c4ccc5c(c4)CC(C)N5C(=O)C4CC4)CC3)CC2)cc1 (stereo not given) | -3 | -3 | -5 | / | /
O=C(C[C@H]1C=C[C@@H](NC(=O)c2ccncc2)[C@@H](CO)O1)NCC1CC1 | -1 | 7 | -1 | / | /
C/C=C(\C)C(=O)OC1[C@H](OC(C)=O)C2(CO)C(CC1(C)C)C1=CCC3C4(C)CCC(O[C@@H]5O[C@H](C(=O)O)[C@@H](O[C@@H]6O[C@H](CO)[C@@H](O)[C@H](O)[C@H]6O)[C@H](O)[C@H]5O[C@H]5O[C@H](CO)[C@@H](O)[C@H](O)[C@H]5O)[C@](C)(CO)C4CCC3(C)[C@]1(C)C[C@H]2O (stereo not given in full) | / | / | / | / | 106*
Cc1c(C(=O)NCc2ccc(F)cc2)sc(=O)n1Cc1ccc(Cl)c(Cl)c1 | -1 | -1 | 0 | / | -2
O=C(Nc1ccccc1-c1nc2ccccc2s1)c1ccco1 | 7 | 5 | 18 | 6 | -16
O=S(=O)(O)c1ccc(O)c2cc(Nc3ccccc3)ccc12 | 0 | -44 | 97* | / | 3
CCCCC(=O)N1CCC(NS(=O)(=O)c2ccc3c(c2)CCN3C(C)=O)CC1 | / | -3 | 2 | / | /
CCn1c(C)nc2cc(-c3nc4n(n3)Cc3ccccc3-4)ccc21 | / | / | / | 2 | 97*
Cc1ccc(-c2cc(C(=O)NN=Cc3ccccc3OCC(=O)O)[nH]n2)cc1 | / | 1 | 24 | / | /
O=C(Nc1ccccc1N1CCOCC1)c1cccc(S(=O)(=O)Nc2ccccc2F)c1 | -1 | -5 | 37* | 3 | 19
Cc1c(N2C(=O)/C(=C/c3ccccc3)SC2=S)c(=O)n(-c2ccccc2)n1C | -1 | -3 | 9 | 0 | 11
SMILES | PG9 Ab binder | NR1D1 modulator | rCAG binder | NR2E3 ag-1 | NR2E3 ag-2
CC(=O)c1cccc(NS(=O)(=O)c2ccc(C(=O)Nc3ccccc3)cc2)c1 | -1 | 0 | 15 | 1 | 75*
CCCCN(C=O)c1c(CC)nc2c(OCCOc3ccc(F)cc3)cccn12 | -4 | -3 | -3 | / | -16
O=C(CN1C(=O)S/C(=C\c2ccc(-c3cc(C(=O)O)ccc3Cl)o2)C1=O)Nc1ccc2c(c1)OCO2 | -2 | -16 | 49* | / | -15
C1CCN2C[C@@H]3C[C@H](CN4CCCC[C@@H]34)[C@H]2C1 | / | -3 | / | / | /
CCc1nnc(NS(=O)(=O)c2ccc(NC(=O)/C=C/c3ccc(OC)cc3OC)cc2)s1 | -3 | -4 | 82* | -2 | 2
CC(c1ccco1)N(C(=O)c1ccccc1NS(=O)(=O)c1ccc(Cl)c([N+](=O)[O-])c1)c1ccccn1 (stereo not given) | 1 | 0 | 69* | 6 | -7
CC1=CC(=O)N(c2cccc3c(N4C(=O)C=C(C)C4=O)cccc23)C1=O | 1 | 4 | 36* | / | 0
CCc1ccc(-c2nc(CSCC(=O)N3CCN(c4ccccn4)CC3)c(C)o2)cc1 | -2 | 7 | -5 | 4 | 84*
COc1ccccc1-c1n[nH]nc1C1=CC(=O)C[C@H](c2ccc(F)cc2)C1 | -1 | -5 | 12 | / | -37
Cc1cc(C2=NNC(=NC3CC3)SC2)c(C)n1-c1ccccc1 | -2 | -5 | 6 | / | 80*
CC(C)N(C(=O)Cn1c(-c2ccccc2Cl)nc2ccccc21)c1ccccc1 | -2 | 1 | -5 | 6 | -13
O=[N+]([O-])c1cc([N+](=O)[O-])c2oc(-c3ccccc3)c(Br)c2c1O | / | / | / | / | 100*
COc1cc(C2C(C#N)=C(N)Oc3c2ccc2ccccc32)ccc1OCC(=O)Nc1ccccc1C (stereo not given) | -2 | -7 | 36* | -1 | -3
COc1ccc(S(=O)(=O)Nc2ccc(S(=O)(=O)Nc3ccc(F)cc3)cc2)cc1C | -4 | -2 | 47* | -1 | 2
Cc1cc(NC(=O)CSc2nc3cc(Cl)ccc3c(=O)n2CC(C)C)no1 | / | / | / | -3 | /
O=C(NC1CCSc2ccccc21)c1ccc(F)cc1 (stereo not given) | 1 | -1 | -2 | 3 | -1
CC1(C)OC(=O)C(OCC2CC2)=C1c1ccc(S(C)(=O)=O)cc1 | / | -4 | / | / | /
COc1ccc(OC)c(NC2c3ccccc3C(=O)N2c2cccnc2)c1 (stereo not given) | 8.9* | 0 | 4 | 0 | -24
CCCCN1C(=O)C(CC(=O)NCCc2ccccn2)CC(C(=O)N(C(C)C)C(C)C)=C1C (stereo not given) | 1 | 5 | -1 | / | 14
COc1cc(CCN(C(=O)c2cc3ccccc3[nH]2)C(C)c2nc3ccccc3[nH]2)cc(OC)c1 (stereo not given) | -2 | -2 | 7 | / | 6
Cn1c2ccccc2c(=O)n2c(=O)c3ccccc3cc12 | / | / | / | 29* | /
Cc1ccc(NC2c3ccccc3C(=O)N2c2cccnc2)cc1 (stereo not given) | -2 | -1 | -2 | 0 | 2
CC(=O)c1c(O)c(C)c(O)c2c1OC1=CC(=O)/C(=C(/C)N)C(=O)C12C (stereo not given) | 0 | 11 | 9 | / | 10
Cc1cc(C)cc(N=Cc2c(O)c3ccccc3oc2=O)c1 | 4 | -1 | 2 | 2 | 2
O=C(Nc1ccc2c(c1)OCCO2)C(C1CC1)n1c(=O)c(-c2ccccc2)nc2ccccc21 (stereo not given) | -2 | 0 | 12 | / | /
CC1=C(C)/C(=N\OS(=O)(=O)c2ccccc2)C=CC1=O | / | / | / | 0 | 74*
Cc1cn(S(=O)(=O)c2ccc(Br)c3ccccc23)cn1 | / | / | / | 31* | /
